Assay results from publication PMC2765218 (Nature biotechnology, 2009).

Tested on: mutant HTT
Assay type: cell-based, human
Settings: GM04281 cells
Procedure, shortened: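 GM04281 fibroblasts (heterozygous for mutant HTT) were grown in MEM with 10% heat-inactivated FBS and plated 2 days before treatment. PNA-peptide conjugate stocks were heated 65 °C for 5 min, then added in OptiMEM; medium was replaced after 24 h and cells were harvested about 4 days later. BCA-normalised lysates ran on 5% Tris-acetate SDS-PAGE (ice bath) to separate wild-type and mutant HTT. Anti-HTT immunoblot with β-actin loading control; densitometry gave % inhibition versus control from triplicate experiments. Dose-response fit: y=100(1−x^m/(n^m+x^m)).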

K-GGCGGCTGTTGCTGCTGCT-K8 [3J/HTT] was tested, and the “selectivity (wild-type IC50/mutant IC50), HTT” value was 5 fold.
